Source: PubChem BioAssay
Sampled rows, rich in hits. Any-hit rate of the full collection: about 2.1%.
Cneo AK release: Cryptococcus neoformans lysis via adenylate kinase release. C. neoformans lysis, adenylate kinase release luminescence, 4 h; normalised: neutral wells 0, clomiphene wells 100. lysis activity, % at 15 µM. actives 0.2% (n = 360,000). AID 651654;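 active = mean lysis activity across replicates of at least 80%, whatever share of replicates individually reach that level; inactive = mean lysis activity below 80%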
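Assay system: C. neoformans cells. Amount: yeast cell density of 5 × 10^6 cells/mL. Technique: AK luminescence. Buffer or medium: YPD. Times: static 4 h at 37 °C with compound, 1 h detection. Dosing: single-point compound dose. Read-out: lysis from increased AK signal.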
Xi reactivation: reactivates the inactive X chromosome in mouse fibroblasts; activation, % at 7.58 µM; actives 0.055% (n = 360,000); XiGFP mouse fibroblasts, % GFP-positive cells imaging, 3 d; cells co-treated with 5-aza-dC sensitizer; scaled so ellipticine positive control = 100%;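 active = mean normalized replicate activation at least 10% and every replicate at or above 10%; inconclusive = only one of the two criteria met; inactive = mean below 10% and not all replicates reach 10%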
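Assay system – SV40-immortalized XiGFP fibroblast cells, line 68-5-11 · Buffer or medium – DMEM supplemented with 5-aza-dC as sensitizing agent · Dosing – one concentration, pinned · Benchmarks – positive control ellipticine, 6 µM final · Times – 3 days compound exposure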
DENV2 CPE rescue: DENV2-induced cell death inhibition | DENV2-infected cells, cytopathic effect rescue, plate reader | CPE inhibition, % at 9.99 µM | actives 1.7% (n = 350,000); in the data active = CPE inhibition above about 20%, passing the limit was not always enough; inconclusive = no clear call, values can overlap the other calls; tested in BHK-21 cells
Statin myotox sup: protects C2C12 myotubes from simvastatin toxicity; rescue of ATP level, % at 7.49 µM; ATP luminescence, 48 h; scaled: DMSO 0, geranylgeraniol control 100; actives 0.78% (n = 330,000);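 active = mean ATP rescue above about 67%, or every replicate alone reaching that limit, limit read from the data, passing the limit was not always enough; inconclusive = no clear call, values can overlap the other calls; inactive = mean under the limit and some replicate under it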;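 also: myotubes were challenged with 10 µM simvastatin during compound exposure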
Of the large screens only hits and unclear results are named; the others gave an inactive call; ! = a repeat was not active.

O=C(NCc1nnnn1-c1ccc(F)cc1)c1ccc2ccccc2c1	none
CCNC(=O)C[C@@H]1CC[C@H]2[C@@H](COc3ccc(NS(C)(=O)=O)cc3C(=O)N2C)O1	none
C[C@@H]1CCCCO[C@H](CN(C)C(=O)c2ccccc2)[C@H](C)CN([C@@H](C)CO)C(=O)c2cc(NC(=O)c3ccccc3)ccc2O1	none (no result: Statin myotox sup)
O=C1Cc2cc(S(=O)(=O)N3CCNCC3)ccc2N1	DENV2 CPE rescue 34 (no result: Cneo AK release, Statin myotox sup)
C[C@@H]1CN([C@@H](C)CO)C(=O)c2cc(NC(=O)C3CCCCC3)ccc2O[C@@H]1CN(C)C(=O)Nc1ccccc1	none
C[C@@H]1CN([C@H](C)CO)C(=O)c2cc(C3=CCCC3)cnc2O[C@H]1CN(C)C(=O)C1CCOCC1	DENV2 CPE rescue 38
C[C@@H]1CN([C@H](C)CO)C(=O)c2cc(-c3ccncc3)cnc2O[C@@H]1CN(C)C(=O)c1ccc(F)cc1	none
CC(C)NC(=O)Nc1ccc2c(c1)C(=O)N([C@@H](C)CO)C[C@@H](C)[C@@H](CN(C)C(=O)Nc1ccccc1)OCCCC[C@@H](C)O2	none (no result: Statin myotox sup)
Cc1cccc(-c2ccc([C@H]3[C@H]4CN(S(=O)(=O)c5cccc(C)c5)CCCCN4[C@H]3CO)cc2)c1	DENV2 CPE rescue 29 (no result: Statin myotox sup)
O=C(COCc1ccccc1)N[C@@H]1c2ccccc2CC[C@H]1OCc1ccccc1	none
COc1ccc(CNC(=O)C[C@H]2C=C[C@H](NS(=O)(=O)c3cccc(OC)c3)[C@@H](CO)O2)cc1	none
C[C@@H]1CN([C@@H](C)CO)C(=O)c2cc(-c3ccccc3F)cnc2O[C@@H]1CN(C)C(=O)C1CCOCC1	DENV2 CPE rescue 60
CN(C)C1CN(Cc2cn(Cc3ccc(F)cc3)nn2)S(=O)(=O)C1 (stereo unspecified)	none (no result: Cneo AK release, Statin myotox sup)
C[C@H](CO)N1C[C@H](C)[C@@H](CN(C)C)Oc2c(NC(=O)C3CCOCC3)cccc2C1=O	DENV2 CPE rescue 40.3
COc1ccc(C2CC(C(F)(F)F)n3nc(C(=O)NCCN4CCOCC4)cc3N2)cc1 (stereo unspecified)	Statin myotox sup 90 (no result: Xi reactivation, DENV2 CPE rescue)
COc1ccc(S(=O)(=O)Nc2ccc3c(c2)C(=O)N([C@@H](C)CO)C[C@H](C)[C@@H](CN(C)S(=O)(=O)c2cccs2)OCCCC[C@@H](C)O3)cc1	Statin myotox sup 79.2
CCCNC(=O)C1(C)CCN(C(=O)Cc2ccc(OC)c(OC)c2)C1 (stereo unspecified)	none
CO[C@H]1CN(C)C(=O)c2cc(NC(=O)C3CC3)ccc2OC[C@H](C)N(CC2CCOCC2)C[C@@H]1C	none
C/C=C/c1ccc([C@H]2[C@@H](CO)N(CC3CCOCC3)C23CN(S(=O)(=O)CC)C3)cc1	DENV2 CPE rescue 27.3 (no result: Cneo AK release, Statin myotox sup)
O=C([C@@H]1[C@@H](CO)[C@@H]2Cn3c(cccc3=O)[C@H]1N2Cc1cccc(Cl)c1)N1CCCCC1	none
C[C@@H]1CN([C@@H](C)CO)C(=O)Cc2cc(NS(=O)(=O)c3ccc(Cl)cc3)ccc2O[C@H]1CN(C)Cc1ccc2c(c1)OCO2	Statin myotox sup 99
CC(=O)N1CC2(C1)[C@H](c1ccccc1)[C@@H](CO)N2C(=O)c1ccncc1	none (no result: Cneo AK release, Statin myotox sup)
COc1ccccc1C(CNc1ncnc2sc(C)c(C)c12)N(C)C (stereo unspecified)	DENV2 CPE rescue 46
Cc1ccc(S(=O)(=O)N2C[C@@H](O)COC[C@@H]3O[C@H](CC(=O)NCc4ccc5c(c4)OCO5)CC[C@H]32)cc1	Cneo AK release 109 (no result: DENV2 CPE rescue)
CC(C)NC(=O)Nc1ccc2c(c1)C(=O)N(C)C[C@H](C)[C@@H](CN(C)C)O2	none (no result: Cneo AK release, DENV2 CPE rescue, Statin myotox sup)
C[C@@H]1CN([C@@H](C)CO)C(=O)c2cc(NS(=O)(=O)c3cccs3)ccc2O[C@@H](C)CCCCO[C@@H]1CN(C)C	DENV2 CPE rescue 20.4 (no result: Statin myotox sup)
COCC#Cc1ccc2c(c1)O[C@H](CN(C)Cc1ccccn1)[C@H](C)CN([C@@H](C)CO)S2(=O)=O	none (no result: Cneo AK release, DENV2 CPE rescue)
C=CC[C@H](CC(=O)NCCO)C(=O)NCCOC(=O)[C@@H](CC=C)Cc1ccc(F)cc1	DENV2 CPE rescue 47
CCCC(=O)Nc1ccc2c(c1)C(=O)N(C)C[C@H](OC)[C@H](C)CN(Cc1ccccn1)[C@@H](C)CO2	none
COC(=O)c1cc(Cl)cc2c(C)c(C3(O)CCCCC3)[nH]c12	none
C[C@@H]1CN([C@@H](C)CO)C(=O)Cc2cc(NC(=O)Cc3cn(C)c4ccccc34)ccc2O[C@H]1CN(C)Cc1ccc(C(F)(F)F)cc1	Statin myotox sup 104
COCC(=O)N(C)C[C@@H]1Oc2ncc(-c3ccccc3F)cc2C(=O)N([C@H](C)CO)C[C@H]1C	none
COc1ccc(C(=O)Nc2ccnn2C2CCN(C(=O)c3cnsn3)CC2)cc1	DENV2 CPE rescue 39.7
COc1ccc(NC(=O)N(C)C[C@@H]2OCc3ccccc3-c3c(n(C)c4ccccc34)C(=O)N([C@@H](C)CO)C[C@@H]2C)c(OC)c1	none
C/C=C/c1ccc([C@H]2[C@@H](CO)N(CCC(F)(F)F)C23CN(C(=O)CC2CC2)C3)cc1	DENV2 CPE rescue 65.1 (no result: Cneo AK release, Statin myotox sup)
CC(=O)NCCNc1nc(NCc2cccs2)nc2ccsc12	DENV2 CPE rescue 71
CC(C)CC#Cc1cnc2c(c1)C(=O)N([C@H](C)CO)C[C@@H](C)[C@H](CN(C)C(=O)c1ccc3c(c1)OCO3)O2	none
CO[C@H]1CN(C)C(=O)c2ccc(NC(=O)c3cc(C)on3)cc2OC[C@H](C)N(C)C[C@@H]1C	none (no result: Cneo AK release, Statin myotox sup)
CCCC(=O)N1CC2(CN(C(=O)C3CC3)C2)c2c(n(C)c3cc(OC)ccc23)[C@H]1CO	none (no result: Cneo AK release, Statin myotox sup)
O=C(C[C@@H]1C[C@@H]2c3cc(NC(=O)C4CCC4)ccc3O[C@@H]2[C@@H](CO)O1)NCCc1ccccc1	DENV2 CPE rescue inconclusive
COC(=O)[C@@]12CCCN1[C@H](c1ccc(-c3ccccc3)cc1)[C@@H]1C(=O)N(C)C(=O)[C@@H]12	DENV2 CPE rescue 66
Cc1ccc(S(=O)(=O)N[C@H](C(=O)NCCN=[N+]=[N-])C(C)C)cc1	none (no result: Xi reactivation, Statin myotox sup)
CN1c2ccc(-c3ccc(F)cc3)cc2[C@@H]2[C@@H](CCN2S(=O)(=O)c2cccc(F)c2)[C@@H]1CO	none
CC(=O)O[C@@H]1[C@H]2[C@@H](C[C@@H](C)[C@@H]3C=CC(=O)[C@@]13C)OC(=O)[C@@H]2C	Statin myotox sup 115
C[C@@H]1CN([C@H](C)CO)C(=O)Cc2cc(NC(=O)CCC(F)(F)F)ccc2O[C@@H]1CN(C)C(=O)Nc1cccc2ccccc12	DENV2 CPE rescue 30.2
C[C@@H]1CN([C@@H](C)CO)S(=O)(=O)c2ccc(-c3cncnc3)cc2O[C@H]1CN(C)C(=O)C1CCCCC1	none
CCOC(=O)c1nnc(-c2ccc(C)cc2)nc1Sc1ccc(Cl)cc1	Statin myotox sup 109 (no result: Xi reactivation, DENV2 CPE rescue)
Cc1noc(C)c1NC(=O)Nc1ccc2c(c1)C(=O)N([C@H](C)CO)C[C@H](C)[C@@H](CN(C)Cc1ccc(Cl)c(Cl)c1)O2	none
